Experimental data reported in ChEMBL document CHEMBL4732165, “Analogues of the Herbicide, N-Hydroxy-N-isopropyloxamate, Inhibit Mycobacterium tuberculosis Ketol-Acid Reductoisomerase and Their Prodrugs Are Promising Anti-TB Drug Leads” (J Med Chem, 2021).
Values after ≈ are worked out from the molar mass of the structure shown.

What was measured:
[1] = Inhibition of Mycobacterium tuberculosis KARI using 2-acetolactate as substrate preincubated for 30 mins in presence of Mg2+ and NADPH followed by substrate addition by Morrison's equation analysis
Outline: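 0.27 μM MtKARI preincubated 30 min at 25 °C with inhibitor, 50 μM NADPH and 50 mM Mg²⁺ in 0.1 M Tris-HCl pH 8. Reaction started with 200 μM 2-acetolactate, and A340 decrease followed for 5 min. Compounds above 80% inhibition at 100 μM were retested at 1 nM−100 μM. Ki from Morrison equation fit.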

[2] = test system: Mycobacterium tuberculosis; assay: Potency index, ratio of IC50 for IpOHA to IC50 for test compound for inhibition of Mycobacterium tuberculosis KARI using 2-acetolactate as substrate
[3] = Inhibition of Slackia exigua KARI
[4] = test system: Mycobacterium tuberculosis; assay: Antimycobacterial activity against Mycobacterium tuberculosis H37Rv assessed as reduction in bacterial growth incubated for 5 days by resazurin dye based assay; type: functional; details: 120 h, time 5 day
Outline: (§1)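 REMA in defined minimal medium (KH2PO4, Na2HPO4, L-asparagine, ferric ammonium citrate, MgSO4, CaCl2, ZnSO4, 0.1% glycerol) at 37 °C. Compounds 2-fold serially diluted from 30 μM. Fluorescence (ex 530/em 590 nm) read 24 h after resazurin.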

[5] = Selectivity ratio of IC50 for Mycobacterium tuberculosis KARI to IC50 for Slackia exigua KARI
[6] = test system: Mycobacterium tuberculosis; assay: Antimycobacterial activity against Mycobacterium tuberculosis H37Rv assessed as reduction in bacterial growth incubated for 5 days in presence of BCAA by resazurin dye based assay; type: functional; details: 120 h, time 5 day
Outline: (§2)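 REMA as for the unsupplemented assay, but with medium supplemented with 1 mM each of leucine, isoleucine and valine. Defined minimal medium at 37 °C. Log-phase inoculum at final OD 0.001 (H37Ra) or 0.003 (H37Rv). 2-fold dilutions from 30 μM. Resazurin fluorescence (530/590 nm) read after 24 h.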

[7] = test system: Mycobacterium tuberculosis; assay: Antimycobacterial activity against Mycobacterium tuberculosis H37Ra assessed as reduction in bacterial growth incubated for 5 days in presence of BCAA by resazurin dye based assay; type: functional; details: 120 h, time 5 day; outline: as §2
[8] = Selectivity ratio of MIC for antimycobacterial activity against Mycobacterium tuberculosis H37Ra in presence of BCAA to MIC for antimycobacterial activity against Mycobacterium tuberculosis H37Ra in absence of BCAA; type: functional
[9] = Selectivity index, ratio of MIC for antimycobacterial activity against Mycobacterium tuberculosis H37Rv in presence of BCAA to MIC for antimycobacterial activity against Mycobacterium tuberculosis H37Rv in absence of BCAA; type: functional
[10] = test system: Mycobacterium tuberculosis; assay: Antimycobacterial activity against Mycobacterium tuberculosis H37Ra assessed as reduction in bacterial growth incubated for 5 days by resazurin dye based assay; type: functional; details: 120 h, time 5 day; outline: as §1
[11] = Inhibition of Escherichia coli KARI using acetolactate as substrate assessed as slow and tight binding by measuring initial inhibition constant in presence of NADPH by spectrophotometric analysis
[12] = Inhibition of Escherichia coli KARI using acetolactate as substrate assessed as slow and tight binding by measuring steady-state inhibition constant in presence of NADPH by spectrophotometric analysis
[13] = Inhibition of Mycobacterium tuberculosis KARI expressed in Escherichia coli BL21 using 2-acetolactate as substrate in presence of NADPH by spectrophotometric analysis
RAW264.7 = assay: Cytotoxicity against mouse RAW264.7 cells up to 100 uM incubated for 24 to 48 hrs by MTT assay; type: cell-based; details: time 24-48 hrs
Outline: (§3)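 Cells grown to 80% confluency, RAW 264.7 and HEK293 in DMEM, SW620 in RPMI, each with 10% FBS and 1 mM nonessential amino acids. Seeded at 2×10⁵ (RAW 264.7), 5×10³ (HEK293) or 2×10³ (SW620) per well and held 24−48 h at 37 °C, 5% CO2. Twofold dilutions added at 1% DMSO final, then overnight incubation. MTT 3 h, DMSO solubilisation, A570.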

HEK293 = assay: Cytotoxicity against human HEK293 cells up to 50 uM incubated for 24 to 48 hrs by MTT assay; type: cell-based; details: time 24-48 hrs; outline: as §3
SW-620 = assay: Cytotoxicity against human SW-620 cells up to 50 uM incubated for 24 to 48 hrs by MTT assay; type: cell-based; details: time 24-48 hrs; outline: as §3

In the case of O=C(O)C(=O)N(O)C1CCCC1, the Ki [1] is reported as 19.7 nM, the Ratio IC50 [2] is reported as 5 and the Ki [3] is reported as 8.5 nM. For the same compound, the MIC90 [4] was 219 µM (≈ 37.9 µg/mL).

In the case of CCOC(=O)C(=O)N(O)C(C)CC(C)C (stereo not drawn), the Ki [1] is reported as 2660 nM.

CCOC(=O)C(=O)N(O)C1CCCC1 showed a Ki [1] of 32.2 nM.

For CC(C)NC(=O)C(=O)O, the Ki [1] was > 20000 nM.

Compound CCOC(=O)C(=O)N(O)C1CCCCC1 has a Ki [1] of 1020 nM.

CC(c1ccccc1)N(O)C(=O)C(=O)O (stereo not drawn) showed a Ki [1] of 97.7 nM, a Ratio IC50 [5] of 2 and a Ki [3] of 193 nM.

For CC(C)CNC(=O)C(=O)O, the Ki [1] was > 20000 nM.

With CCCCCCCCOC(=O)C(=O)N(O)C1CCCC1 the MIC90 [6] was 18.9 µM, the MIC90 [7] was 24.9 µM and the Selectivity ratio [8] was 3. The Selectivity ratio [9] was 6, the MIC90 [10] was 6.34 µM (≈ 1.81 µg/mL) and the MIC90 [4] was 2.32 µM (≈ 0.662 µg/mL).

Compound CC(C)N(O)C(=O)C(=O)O has a Ki [11] of 160 nM, a Ki [12] of 0.09 nM and a Ki [13] of 97.7 nM.

O=C(O)C(=O)N(O)C1CCCCC1 showed a Ki [1] of 39.6 nM, a Ratio IC50 [5] of 25 and a Ki [3] of 8.5 nM.

With O=C(O)C(=O)NCc1ccccc1 the Ki [1] was > 20000 nM.

In the case of CCOC(=O)C(=O)NCc1ccccc1, the Ki [1] is reported as > 20000 nM.

In the case of CC(C)CC(C)N(O)C(=O)C(=O)O (stereo not drawn), the Ki [1] is reported as 660 nM.

For COC(=O)CC(=O)N(O)C1CCCC1, the Ki [1] was > 20000 nM.

In the case of O=C(O)C(=O)N(C1CCCCC1)C1CCCCC1, the Ki [1] is reported as > 20000 nM.

In the case of CCOC(=O)C(=O)N(O)C1CCN(C(=O)OC(C)(C)C)CC1, the Ki [1] is reported as > 20000 nM.

In the case of CCOC(=O)C(=O)N(C1CCCCC1)C1CCCCC1, the Ki [1] is reported as > 20000 nM.

In the case of CCOC(=O)C(=O)N(O)C1CCNCC1, the Ki [1] is reported as 3080 nM.

For CCCCCCOC(=O)C(=O)N(O)C1CCCC1, the MIC90 [10] was > 30 µM.

Work on CCCCCCCCCCCCOC(=O)C(=O)N(O)C1CCCC1 yielded an MIC90 [6] of 17.2 µM, an MIC90 [7] of 14.1 µM and a Selectivity ratio [8] of 3. For the same compound, the Selectivity ratio [9] was 6, the MIC90 [10] was 4.99 µM (≈ 1.7 µg/mL) and the MIC90 [4] was 2.97 µM (≈ 1.01 µg/mL).

In the case of O=C(O)CC(=O)N(O)C1CCCC1, the Ki [1] is reported as > 20000 nM.

CCOC(=O)C(=O)N(O)C(C)c1ccccc1 (stereo not drawn) showed a Ki [1] of 152 nM.

With CCOC(=O)C(=O)N(CC)CC the Ki [1] was > 20000 nM.

In the case of CCCCCCCCCCCCCCCCCCOC(=O)C(=O)N(O)C1CCCC1, the MIC90 [10] is reported as > 30 µM.

In the case of CCN(CC)C(=O)C(=O)O, the Ki [1] is reported as > 20000 nM.

In the case of CCCCCCCCCCOC(=O)C(=O)N(O)C1CCCC1, the MIC90 [6] is reported as 15.2 µM, the Activity (RAW264.7) is reported as “Non-Toxic” and the MIC90 [7] is reported as 15.3 µM. The Selectivity ratio [8] was 3, the Selectivity ratio [9] was 6 and the Activity (HEK293) was “Non-Toxic”. The MIC90 [10] was 3.01 µM (≈ 0.943 µg/mL), the Activity (SW-620) was “Non-Toxic” and the MIC90 [4] was 2.45 µM (≈ 0.768 µg/mL).
